Structures can show the parent of a compound that is named as a salt.
Assays:
[1] = test system: ADP-induced platelet aggregation; experiment: ADP-induced platelet aggregation in whole blood, impedance aggregometry; assay type: in vivo, human; conditions: for mean %inhibition of platelet aggregation: all subjects
[2] = Safety assessment, treatment emergent adverse events; assay type: in vivo, human; conditions: A n=40, B n=39
Summary of the method: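 Healthy Indian adults (18–45 y, BMI 18.50–29.90 kg/m²) were CYP2C19-genotyped at two laboratories as *1/*1 or *2/*2. Randomised two-period crossover: loading dose day 1, then once-daily maintenance doses days 2–6, with a washout of at least 14 days. The investigator recorded adverse events throughout the study, along with PT/PTT, vital signs, ECGs, haematology, blood chemistry, urinalysis and physical examinations.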

[3] = two-step process in the liver; ref 8 9; cited from earlier work
CYP2C19 = conditions: ref 8 9; cited from earlier work

For COC(=O)[C@H](c1ccccc1Cl)N1CCc2sccc2C1 [Clopidogrel, Hydrogen sulfate;hydron;methyl (2S)-2-(2-chlorophenyl)-2-(6,7-dihydro-4H-thieno[3,2-c]pyridin-5-yl)acetate], the “mean %inhibition of platelet aggregation” value ([1]; 6 hours postdose (loading dose: AT-10 40 mg, clopidogrel 300 mg)) was 18.53%, the “mean %inhibition of platelet aggregation” value ([1]; 6 hours postdose on day 6 (maintenance dose: AT-10 10 mg, clopidogrel 75 mg)) was 51.19% and the “time at which inhibition of ADP-induced platelet aggregation reaches the peak” value ([1]; postdose) was “around 6 hours”. For the same molecule, the “Treatment emergent adverse events: Anxiety” value [2] was 00.0 (00.0) n (%) E, the “Treatment emergent adverse events: Cough” value [2] was 00.0 (00.0) n (%) E and the “Treatment emergent adverse events: Psychiatric disorders” value [2] was 00.0 (00.0) n (%) E. For the same molecule, the “Treatment emergent adverse events: Respiratory, thoracic and mediastinal disorders” value [2] was 00.0 (00.0) n (%) E, the “share of the drug converted to the active metabolite H4” value [3] was 15% and the “contribution of CYP2C19 to the first metabolic step (Step 1)” value (CYP2C19) was 45%.
